Results collected from several papers.
Protocols differ between the studies behind these lines.
Target: Aurora kinase B (AURKB, Homo sapiens, UniProt Q96GD4)
Read-out: enzyme activity

Structure (SMILES) | action | method | tested at | remaining activity
Nc1ncnc2occ(-c3ccc(NC(=O)Nc4cc(C(F)(F)F)ccc4F)cc3)c12 | inhibitor | – | 20 µM | 0.1%
CS(=O)(=O)CCNCc1ccc(-c2ccc3ncnc(Nc4ccc(OCc5cccc(F)c5)c(Cl)c4)c3c2)o1 | – | – | 0.5 µM | 98.4%
Cc1ccc(C(=O)Nc2ccc(CN3CCN(C)CC3)c(C(F)(F)F)c2)cc1C#Cc1cnc2cccnn12 | inhibitor | – | 23.5 nM | 84%
O=C(NCCCNc1nc(Nc2cccc(NC(=O)N3CCCC3)c2)ncc1I)c1cccs1 | inhibitor | radiometric | 1 µM | 3%
COc1cc2c(N3CCN(C(=O)Nc4ccc(OC(C)C)cc4)CC3)ncnc2cc1OCCCN1CCCCC1 | – | – | 0.5 µM | 89.6%
Cc1sc(C(=O)NC2COC2)cc1-n1cc(NC(=O)Nc2c(F)cccc2Cl)cn1 | inhibitor | – | 10 µM | 96.4%
COc1cc(Nc2cnc(C#N)c(O[C@H](C)CN(C)C)n2)ncc1-c1cnn(C)c1 | inhibitor | radiometric | 1 µM | 42%
Cc1cnc(NC2CCOCC2)nc1-n1cnc(C(=O)NC(CN)c2cc(F)cc(Cl)c2)c1 (stereo not shown) | inhibitor | radiometric | 1 µM | 84%
COc1cc(Cl)c(C(=O)N[C@@H](CN[C@H]2CC[C@@H](N)CC2)Cc2ccc(C#N)cc2)cc1-c1ccc(CN[C@H](C)c2ccc(C)cc2)o1 | inhibitor | – | 1 µM | 96%
O=C1NC(=O)c2cc(Nc3ccc(F)cc3)c(Nc3ccc(F)cc3)cc21 | inhibitor | – | 0.5 µM | 99.7%
Cc1nn(CC(F)(F)F)cc1Nc1nccc(NCCCNC(=O)C2CCC2)n1 | inhibitor | radiometric | 1 µM | 90%
CCN(CC)c1ccc(C2=NNC(=O)CC2C)cc1[N+](=O)[O-] (stereo not shown) | inhibitor | – | 10 µM | 118%
Nc1nc(NC2CCCCC2)sc1C(=O)c1ccccc1 | inhibitor | – | 10 µM | 75%
Cc1nn(CC(F)(F)F)cc1Nc1nccc(NCc2ccc(S(N)(=O)=O)cc2)n1 | inhibitor | radiometric | 1 µM | 82%
CC(C)(C)c1nc(-c2cccc(NS(=O)(=O)c3c(F)cccc3F)c2F)c(-c2ccnc(N)n2)s1 | inhibitor | radiometric | 1 µM | 81%
Cc1nn(CC(F)(F)F)cc1Nc1nccc(NCCc2cnc[nH]2)n1 | inhibitor | radiometric | 1 µM | 71%
FC(F)c1nc2ccccc2n1-c1nc(N2CCOCC2)nc(N2CCOCC2)n1 | inhibitor | – | 10 µM | 94%
CN1CCc2cc(Nc3ncc(C4CC4)c(NCCCNC(=O)C4CCC4)n3)ccc2C1 | inhibitor | radiometric | 1 µM | 8%
O=C(Nc1cnn(-c2csc(C(=O)NC3COC3)c2)c1)Nc1ccccc1Cl | inhibitor | – | 5 µM | 93%
